Runt-SMMHC FRET = blocks binding of human RUNX1 Runt domain to CBFb-SMMHC. Cerulean-Runt/Venus-CBFb-SMMHC FRET ratio 530/480, 1 h. AID 1434. 0.74% of 220,000 active. Q01196+Q13951. inhibition, % at 20 µM;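 active = mean inhibition across duplicate retests at 20 µM reaching about 50%, limit read from the data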;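 note: inhibitors lower the FRET ratio by blocking Runt binding to CBFb-SMMHC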
Runt-CBFb FRET = inhibitors of human RUNX1 Runt domain binding to CBFb. Q01196+Q13951. 0.46% of 220,000 active. inhibition, % at 20 µM. Cerulean-Runt/Venus-CBFb FRET ratio 530/480, 1 h. AID 1496;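 active = inhibition over about 50% at 20 µM in the single-dose screen, limit read from the data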
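Doses: 20 µM compound in 1% DMSO | Material: Cerulean-labeled Runt domain protein | Amount: Each fluorescent fusion protein 100 nM | Schedule: Two 1 h room-temperature incubations shielded from light | Measured by: FRET fluorescence | Evaluation: Loss of energy transfer signal | Controls: Unlabeled CBFb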
proKLK7 act = activators of human kallikrein-7 zymogen; activation, % at 7 µM; purified proKLK7, EDANS-DABCYL substrate fluorescence; 100% is mature enzyme control, 0% vehicle; P49862; 0.9% of 370,000 active; AID 652039;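 active = activation above the mean of all tested compounds plus 3 SD, computed per campaign excluding outliers beyond control limits, cut at about 13% in these data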
MEX-5 binding = C. elegans MEX-5 TCR-2 RNA binding activity | Q9XUB2 | MEX-5/FITC-TCR2 RNA binding, fluorescence polarization; stronger effect = lower value | activity score (negative = inhibition of binding), % at 10 µM | 0.38% of 300,000 active | AID 1832;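 active = inhibition past about -25% in most replicates, and total fluorescence under double the plate's negative control median, limit read from the data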
Target sequence (Q9XUB2 whole entry, looked up): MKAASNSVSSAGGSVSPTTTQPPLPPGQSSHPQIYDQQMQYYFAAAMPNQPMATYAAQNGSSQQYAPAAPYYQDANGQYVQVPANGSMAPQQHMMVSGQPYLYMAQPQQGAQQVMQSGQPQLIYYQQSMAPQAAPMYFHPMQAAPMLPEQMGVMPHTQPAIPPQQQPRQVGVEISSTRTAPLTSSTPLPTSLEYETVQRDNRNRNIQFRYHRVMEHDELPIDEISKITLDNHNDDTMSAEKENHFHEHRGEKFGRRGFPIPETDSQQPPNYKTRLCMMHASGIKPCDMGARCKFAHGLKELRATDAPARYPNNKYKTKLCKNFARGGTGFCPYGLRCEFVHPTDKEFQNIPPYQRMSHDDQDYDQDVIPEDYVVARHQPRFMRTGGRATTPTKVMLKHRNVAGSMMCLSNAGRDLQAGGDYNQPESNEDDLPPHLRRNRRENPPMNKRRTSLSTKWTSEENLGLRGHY
RanGTP-Imp inh = disruptors of Ran-importin-beta complex formation – biochemical, FRET, CFP-Ran, YFP-importin-beta, homogeneous, primary screen | 1.1% of 300,000 active | inhibition, % (test concentration not listed) | cell-free CFP-Ran/YFP-importin-beta FRET ratio | AID 2216;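 active = more than half of the replicate wells show a fall in the fluorescence ratio signal beyond about 16%, limit read from the data, passing the limit was not always enough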
proKLK7 act conf = proKLK7 activation, confirmation; shares compounds with proKLK7 act; purified proKLK7, EDANS-DABCYL substrate fluorescence; scaled: vehicle 0, mature enzyme 100; activation, % at 7 µM; 68% of 3,200 active;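 active = activation, as change over the incubation, above the mean of all tested compounds plus 3 SD, cut at about 13% in these data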
EDANS-DABCYL int = counter-screen for kallikrein-7 activators: EDANS-DABCYL optical interference; 80% of 3,200 active; shares compounds with proKLK7 act; EDANS-DABCYL substrate fluorescence interference, no enzyme, 4 h; solvent 0%, active enzyme control 100%; activation, % at 7 µM;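 active = activation above the all-compound mean plus 3 SD, ignoring values outside control-based bounds, cut at about 4.8% in these data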;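 note: value is the 4 h activation minus the activation read at time zero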
K7 EDANS ctr = counter-screen for kallikrein-7 activators: EDANS-DABCYL interference, dose response; shares compounds with proKLK7 act; EDANS-DABCYL peptide fluorescence interference, no enzyme; EC50, µM; 20% of 250 active;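 active = compounds that raise the fluorescence signal in this interference counterscreen, with EC50 at or below 10 µM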;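 note: intact quenched peptide substrate alone read at 355 nm excitation and 520 nm emission; signal is fluorescence gain from T0 to T4 after four hours at room temperature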
Each line names hits and unclear results; the compound was inactive in the other large screens (follow-up assays come after a bar, where shown). Hits are enriched below; roughly 2.1% of the tested compounds scored in any of these assays.

O=C(Nc1ccc2ccccc2c1)NC1CCCCN(Cc2ccc(Cl)cc2)C1=O (centres undefined)	none (no result: Runt-SMMHC FRET, Runt-CBFb FRET, MEX-5 binding, RanGTP-Imp inh)
COc1ccc(NC(=O)C2Cc3c(-c4cccc(C(C)=O)c4)ccnc3O2)cn1 (centres undefined)	none (no result: Runt-SMMHC FRET, Runt-CBFb FRET, MEX-5 binding, RanGTP-Imp inh)
CC1=CC(c2ccccc2)n2nc(N3C(=O)c4ccccc4C3=O)nc2N1 (centres undefined)	proKLK7 act 17 | proKLK7 act conf inactive | EDANS-DABCYL int 8.0
Cn1cnc([N+](=O)[O-])c1S(=O)(=O)Oc1ccc(Cl)cc1	none (no result: Runt-SMMHC FRET, Runt-CBFb FRET, MEX-5 binding, RanGTP-Imp inh)
COC(=O)c1ccc(C(=O)OC)c(NS(C)(=O)=O)c1	proKLK7 act 28 | proKLK7 act conf 21 | EDANS-DABCYL int 21
CCOC(=O)C1C(C)=CC(=O)CC1c1ccco1 (centres undefined)	none
CCc1cc2c(=O)nc3n(c2s1)Cc1ccccc1/C3=C(/O)c1ccccc1Cl	Runt-SMMHC FRET 57, proKLK7 act 13 | proKLK7 act conf 16 | EDANS-DABCYL int 23
Clc1ccc(Br)c(-c2nc3ccccc3[nH]2)c1	none (no result: Runt-SMMHC FRET, Runt-CBFb FRET, MEX-5 binding, RanGTP-Imp inh)
COc1ccc2cc3cc(C(=O)Nc4cc(OC)c(OC)c(OC)c4)oc3nc2c1	RanGTP-Imp inh inconclusive
C[C@@H]1CN([C@@H](C)CO)S(=O)(=O)c2ccc(Br)cc2O[C@H]1CN(C)C(=O)C1CCC1	none (no result: Runt-SMMHC FRET, Runt-CBFb FRET, MEX-5 binding, RanGTP-Imp inh)
COC(=O)c1ccc(C(=O)OC)c(NC(=O)/C=C/C(=O)O)c1	proKLK7 act 16 | proKLK7 act conf inactive | EDANS-DABCYL int inactive
Cc1ccc2nc(NCCO)nc(-c3ccccc3)c2c1	proKLK7 act 19, RanGTP-Imp inh 29 | proKLK7 act conf inactive | EDANS-DABCYL int inactive
CSc1nc(N)nc(SCC(=O)OC(C)C)c1C#N	none
Cc1nc2ccc(NC(=O)c3ccc(F)cc3Cl)cc2c(=O)[nH]1	none (no result: Runt-SMMHC FRET, Runt-CBFb FRET, MEX-5 binding, RanGTP-Imp inh)
O=C(NNC(=O)c1cc(-c2ccco2)nc2ccccc12)c1ccccc1	proKLK7 act 141 | proKLK7 act conf 51 | EDANS-DABCYL int 70
COc1ccc(/C=C/c2cc(C(=O)O)c3ccccc3n2)cc1	proKLK7 act 13 | proKLK7 act conf 72 | EDANS-DABCYL int 72
CCOc1ccc(-c2cc(C(=O)O)c3ccccc3n2)cc1	proKLK7 act 33 | proKLK7 act conf 60 | EDANS-DABCYL int 69
Cc1ccccc1N(CC(=O)NC1CCCC1)C(=O)C1(C)CC(=O)N=C2C=CC(Cl)=CN21 (centres undefined)	proKLK7 act 16 (no result: Runt-SMMHC FRET, Runt-CBFb FRET) | proKLK7 act conf 33 | EDANS-DABCYL int 39
O=C(c1cc2c(s1)-c1ccccc1OC2)N1CCc2ccccc2C1	none
Cc1c(CC(=O)N2CCN(C(=O)C3COc4ccccc4O3)CC2)c(=O)oc2cc(O)cc(O)c12 (centres undefined)	proKLK7 act 61 (no result: Runt-SMMHC FRET, Runt-CBFb FRET) | proKLK7 act conf 68 | EDANS-DABCYL int 67
COCCNC(=O)C1(C)CCCN(C(=O)c2cccc(C#N)c2)C1 (centres undefined)	none (no result: Runt-SMMHC FRET, Runt-CBFb FRET, MEX-5 binding, RanGTP-Imp inh)
CC1CCCN(CCCNC(=O)c2nn(C)c3c2CS(=O)(=O)c2ccccc2-3)C1 (centres undefined)	none (no result: Runt-SMMHC FRET, Runt-CBFb FRET)

Screening data (PubChem BioAssay)
